# From ChEMBL document CHEMBL1157559, “Synthesis and biological evaluation of novel pyrazolyl-2,4-thiazolidinediones as anti-inflammatory and neuroprotective agents” (Bioorg Med Chem, 2010)
# pEC50, pIC50: −log10 of the molar value. Activity calls are given as the source filed them. The rule behind the calls is not given here.
# What was measured:
# [1] = Acute toxicity in po dosed Swiss albino mouse after 24 hrs; assay type: organism-based; conditions: in vivo, read-out: ALD50
# How it was run: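 Four groups of five Swiss albino mice (20–30 g), fasted 24 h beforehand, given compounds orally at graded doses of 0–300 mg/kg. Mortality recorded at each dose level after 24 h to estimate the acute lethal dose (ALD50).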
# THP-1 [2] = assay: Cytotoxicity against LPS and IFN-gamma-stimulated human THP1 cells after 24 hrs; assay type: functional, cell-based; conditions: THP-1, 24 h
# How it was run: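 THP-1 cells, 24-well, in DMEM-F12 with 5% FBS. Compound or DMSO added 15 min before LPS 0.5 µg/mL plus IFN-γ 150 U/mL. After 24 h, LDH release (fraction of Triton-lysed value, OD 490) and MTT were read. EC50 taken from curves of at least three independent experiments; the lower of the two assay values was reported.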
# THP-1 [3] = assay: Inhibition of MCP1 release in human THP1 cells after 24 hrs by ELISA; assay type: functional, cell-based
# How it was run: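 THP-1 cells pretreated 15 min with compound, then stimulated with LPS 0.5 µg/mL plus IFN-γ 150 U/mL. After 24 h, MCP-1 (ng/mL) measured in cell-free medium by ELISA.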
# Rattus norvegicus [4] = assay: Antiinflammatory activity in Wistar albino rat acute inflammatory model assessed as inhibition of formalin-induced paw edema at 20 mg/kg, po administered 1 hr before formalin challenge measured after 1 hr by plethysmometer relative to control; assay type: functional; parameters: scale not given: the % may be the effect or the level left
# How it was run: (§1)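 Male Wistar rats, 180–200 g, groups of five. Test compound 20 mg/kg po; 1 h later 0.1 mL 2% formalin injected subplantar into left hind paw under light ether anesthesia. Paw volume by water plethysmometer at 0 and 1, 2, 3, 4 h after formalin. % inhibition = (Vt−V0)control minus (Vt−V0)treated, divided by (Vt−V0)control ×100. Mean ± SEM, ANOVA with Student–Newman–Keuls.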
# Rattus norvegicus [5] = assay: Antiinflammatory activity in Wistar albino rat acute inflammatory model assessed as inhibition of formalin-induced paw edema at 20 mg/kg, po administered 1 hr before formalin challenge measured after 2 hrs by plethysmometer relative to control; assay type: functional; parameters: scale not given: the % may be the effect or the level left; how it was run: as §1
# Rattus norvegicus [6] = assay: Antiinflammatory activity in Wistar albino rat acute inflammatory model assessed as inhibition of formalin-induced paw edema at 20 mg/kg, po administered 1 hr before formalin challenge measured after 3 hrs by plethysmometer relative to control; assay type: functional; parameters: scale not given: the % may be the effect or the level left; how it was run: as §1
# Rattus norvegicus [7] = assay: Antiinflammatory activity in Wistar albino rat acute inflammatory model assessed as inhibition of formalin-induced paw edema at 20 mg/kg, po administered 1 hr before formalin challenge measured after 4 hrs by plethysmometer relative to control; assay type: functional; parameters: scale not given: the % may be the effect or the level left; how it was run: as §1
# Rattus norvegicus [8] = assay: Antiinflammatory activity in Wistar albino rat sub-acute inflammatory model assessed as inhibition of formalin-induced paw edema at 20 mg/kg, po administered daily for 7 days by plethysmometer relative to control; assay type: functional; conditions: 168 h
# How it was run: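 Rats dosed orally at 20 mg/kg daily for 7 consecutive days. 0.1 mL 2% formalin given subplantar in left hind paw under light ether 1 h after the first oral dose, with a second injection on day 3. Paw edema weight (g) measured on day 8. % inhibition = (control − treated)/control ×100. Groups of five.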
# Rattus norvegicus [9] = assay: Antiinflammatory activity in Wistar albino rat sub-acute inflammatory model assessed as inhibition of turpentine oil-induced granuloma pouch exudate volume at 20 mg/kg, po 1 hr before turpentine oil challenge for 7 days assessed measured on day 8; assay type: functional
# How it was run: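 Male rats 120–150 g, five per group. Subcutaneous dorsal pouch made under ether with 2 mL air, then 0.5 mL turpentine oil injected. Compound 20 mg/kg po 1 h before turpentine, then daily for seven days. On day 8 exudate drawn by syringe under anesthesia and volume measured. % inhibition = (Vcontrol − Vtreated)/Vcontrol ×100.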
# Rattus norvegicus [10] = assay: Antiinflammatory activity in po dosed Wistar albino rat acute inflammatory model assessed as inhibition of formalin-induced paw edema administered 1 hr before formalin challenge measured after 3 hrs by plethysmometer; assay type: functional
# How it was run: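 Rats dosed orally at 5, 10, 20, 40 and 50 mg/kg body weight. Edema volume inhibition measured 3 h after subplantar formalin (2%, 0.1 mL), and ED50 determined from these doses.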
# HL-60 = assay: Inhibition of phagocyte respiratory burst in human HL60 cells after 6 to 7 days by luminol-induced chemiluminescence; assay type: functional, cell-based
# How it was run: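 HL-60 cells differentiated 6–7 days in DMEM-F12 with 10% FBS and 1.3% DMSO, washed into serum-free, phenol red-free medium, then held 30 min at 37 °C before compound or DMSO was added. Luminol injected, 7.5 min baseline recorded, then FMLP injected (final 1 µM; luminol 5 mM; DMSO 0.5%). Chemiluminescence recorded 30 min at 37 °C; read-out was area under the curve.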
# SH-SY5Y [11] = assay: Antineurotoxicity in human SH-SY5Y cells assessed as inhibition human THP1 cell supernatant-induced cytotoxicity compound pretreated 24 to 48 hrs to THP1 cells measured after 72 hrs of supernatant addition; assay type: functional, cell-based
# How it was run: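 THP-1 cells in DMEM-F12 with 5% FBS, pretreated 15 min with compound or DMSO, then stimulated with LPS 0.5 µg/mL plus IFN-γ 150 U/mL for 24 or 48 h. Cell-free supernatant transferred to SH-SY5Y cells plated 24 h earlier. After 72 h, viability by LDH release and MTT. IC50 from curves of at least three independent experiments.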
# Rattus norvegicus [12] = assay: Gastrointestinal toxicity in Wistar albino rat assessed as ulceration at 100 mg/kg/day, po administered twice daily for 3 days; assay type: organism-based; parameters: route oral; conditions: in vivo, 72 h
# How it was run: (§2)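 Male rats 180–200 g, groups of five, fasted 12 h with water available. Compounds given orally as two equal doses at 0 and 12 h, 100 mg/kg per day, for three successive days; vehicle control 1% gum acacia. Rats killed 6 h after last dose. Stomach opened along greater curvature, washed with cold saline and inspected under 3× lens for hyperemia, hemorrhage, erosions or ulcers.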
# SH-SY5Y [13] = assay: Neuroprotective activity in human SH-SY5Y cells assessed as inhibition of LPS, IFN-gamma-stimulated THP1 cellular supernatant-induced cytotoxicity after 72 hrs by LDH assay; assay type: functional, cell-based
# How it was run: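 SH-SY5Y cells plated 24 h, then medium replaced with supernatant from THP-1 cells stimulated with LPS + IFN-γ for 48 h. Compound added directly to the SH-SY5Y cells at the time of transfer. Cell death measured by LDH release after 72 h; 4–6 independent experiments.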
# SH-SY5Y [14] = assay: Neuroprotective activity in human SH-SY5Y cells assessed as inhibition of H2O2-induced cytotoxicity after 72 hrs by LDH assay; assay type: functional, cell-based
# How it was run: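 SH-SY5Y cells plated in DMEM-F12 with 5% FBS. After 24 h, medium replaced with medium containing H2O2 (500 µM in methods, 250 µM in figure legend), and compound added directly at that time. Cell death measured by LDH release 72 h later.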
# [15] = target: T1, Prostaglandin G/H synthase 1 (Ovis aries) (UniProt P05979); assay: Inhibition of ovine COX1 at 10 uM
# T1 sequence (whole entry): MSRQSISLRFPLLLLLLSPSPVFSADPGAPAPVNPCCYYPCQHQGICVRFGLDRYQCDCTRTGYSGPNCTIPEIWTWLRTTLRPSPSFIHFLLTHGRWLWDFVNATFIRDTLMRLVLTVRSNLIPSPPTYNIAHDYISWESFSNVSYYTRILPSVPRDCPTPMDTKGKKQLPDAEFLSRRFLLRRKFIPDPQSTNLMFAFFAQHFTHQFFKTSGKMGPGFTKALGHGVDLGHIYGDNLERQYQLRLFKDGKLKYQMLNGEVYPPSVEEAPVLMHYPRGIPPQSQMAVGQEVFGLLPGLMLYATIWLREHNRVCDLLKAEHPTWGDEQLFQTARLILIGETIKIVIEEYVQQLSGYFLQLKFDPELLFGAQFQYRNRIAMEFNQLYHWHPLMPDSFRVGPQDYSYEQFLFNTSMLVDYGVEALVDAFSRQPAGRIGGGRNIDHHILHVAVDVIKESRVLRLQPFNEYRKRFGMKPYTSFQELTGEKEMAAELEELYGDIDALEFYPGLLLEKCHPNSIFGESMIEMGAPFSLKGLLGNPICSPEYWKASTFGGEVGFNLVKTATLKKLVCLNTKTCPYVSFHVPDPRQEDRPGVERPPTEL
# How it was run: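 Kit assay with ovine COX-1, run per manufacturer's protocol. Read-out was percent inhibition of prostaglandin production, with compound at 10 µM and three experiments.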
# Rattus norvegicus [16] = assay: Gastrointestinal toxicity in Wistar albino rat assessed as hyperemia at 100 mg/kg/day, po administered twice daily for 3 days; assay type: organism-based; parameters: route oral; conditions: in vivo, 72 h; how it was run: as §2
# [17] = target: T2, Prostaglandin G/H synthase 2 (Homo sapiens) (UniProt P35354); conditions: at 10 µM
# T2 sequence (whole entry): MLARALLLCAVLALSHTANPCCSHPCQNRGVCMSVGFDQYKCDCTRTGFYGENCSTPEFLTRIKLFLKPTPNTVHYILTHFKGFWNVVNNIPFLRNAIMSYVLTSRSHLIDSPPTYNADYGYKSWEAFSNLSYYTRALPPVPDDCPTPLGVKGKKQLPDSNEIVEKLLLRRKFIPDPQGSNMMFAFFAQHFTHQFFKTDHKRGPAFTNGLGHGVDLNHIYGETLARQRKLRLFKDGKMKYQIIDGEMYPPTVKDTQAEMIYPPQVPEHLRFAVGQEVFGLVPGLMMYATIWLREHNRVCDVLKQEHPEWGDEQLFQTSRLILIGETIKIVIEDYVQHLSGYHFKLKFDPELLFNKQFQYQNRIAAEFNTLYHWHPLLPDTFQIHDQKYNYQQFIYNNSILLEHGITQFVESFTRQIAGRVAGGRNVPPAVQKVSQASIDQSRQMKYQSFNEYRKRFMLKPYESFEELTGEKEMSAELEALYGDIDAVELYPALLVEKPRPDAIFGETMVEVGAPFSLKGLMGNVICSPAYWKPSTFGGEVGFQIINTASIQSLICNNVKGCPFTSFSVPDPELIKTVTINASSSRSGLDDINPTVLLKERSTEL
Structure (SMILES),LD50 at 24 h [1],pEC50 (THP-1 [2]),inhibition (THP-1 [3]),pIC50 (SH-SY5Y [11]),further results
CCCN1C(=O)S/C(=C\c2cn(-c3ccccc3)nc2-c2ccc(Cl)cc2)C1=O,> 300 mg/kg,< 4.00,inactive,–,–
O=C1NC(=O)/C(=C/c2cn(-c3ccccc3)nc2-c2ccccc2)S1,> 300 mg/kg,4.30,inactive,–,Activity (Rattus norvegicus [4]): 35%; Activity (Rattus norvegicus [5]): 38%; Activity (Rattus norvegicus [6]): 43%; Activity (Rattus norvegicus [7]): 43%; inhibition in vivo at 20 mg/kg (Rattus norvegicus [8]): 53%; inhibition in vivo at 20 mg/kg (Rattus norvegicus [9]): 53%; ED50 (Rattus norvegicus [10]): 21.3 mg/kg; pIC50 (HL-60): 5.10
O=C1S/C(=C\c2cn(-c3ccccc3)nc2-c2ccccc2)C(=O)N1Cc1ccc(Cl)cc1,> 300 mg/kg,4.30,inactive,4.10,–
O=C1S/C(=C\c2cn(-c3ccccc3)nc2-c2ccc(Cl)cc2)C(=O)N1Cc1cccc(Br)c1,> 300 mg/kg,5.30,inactive,5.10,–
COc1ccc2c(c1)c(CC(=O)O)c(C)n2C(=O)c1ccc(Cl)cc1 [INDOMETHACIN],–,–,–,–,Activity (Rattus norvegicus [12]): 100%
O=C1NC(=O)/C(=C/c2cn(-c3ccccc3)nc2-c2ccc(Cl)cc2)S1,> 300 mg/kg,< 4.00,inactive,–,Activity (Rattus norvegicus [4]): 41%; Activity (Rattus norvegicus [5]): 50%; Activity (Rattus norvegicus [6]): 74%; Activity (Rattus norvegicus [7]): 74%; inhibition in vivo at 20 mg/kg (Rattus norvegicus [8]): 42%; inhibition in vivo at 20 mg/kg (Rattus norvegicus [9]): 44%; ED50 (Rattus norvegicus [10]): 13 mg/kg; pIC50 (HL-60): 6.10
C=CCN1C(=O)S/C(=C\c2cn(-c3ccccc3)nc2-c2ccc(Cl)cc2)C1=O,> 300 mg/kg,3.92,inactive,5.00,inhibition (SH-SY5Y [13]): inactive; inhibition (SH-SY5Y [14]): inactive; inhibition [15]: 26.5%; Activity (Rattus norvegicus [4]): 53%; Activity (Rattus norvegicus [5]): 63%; Activity (Rattus norvegicus [6]): 72%; Activity (Rattus norvegicus [7]): 66%; inhibition in vivo at 20 mg/kg (Rattus norvegicus [8]): 47%; inhibition in vivo at 20 mg/kg (Rattus norvegicus [9]): 50%; Activity (Rattus norvegicus [16]): Non-toxic; Activity (Rattus norvegicus [12]): 0%; ED50 (Rattus norvegicus [10]): 15.4 mg/kg; inhibition [17]: 13.6%
O=C1S/C(=C\c2cn(-c3ccccc3)nc2-c2ccccc2)C(=O)N1Cc1cccc(Br)c1,> 300 mg/kg,< 4.00,inactive,–,–
Cc1ccc(-c2cc(C(F)(F)F)nn2-c2ccc(S(N)(=O)=O)cc2)cc1 [CELECOXIB],–,4.30,inactive,5.30,Activity (Rattus norvegicus [4]): 41%; Activity (Rattus norvegicus [5]): 50%; Activity (Rattus norvegicus [6]): 60%; Activity (Rattus norvegicus [7]): 68%; inhibition in vivo at 20 mg/kg (Rattus norvegicus [8]): 50%; inhibition in vivo at 20 mg/kg (Rattus norvegicus [9]): 54%; Activity (Rattus norvegicus [12]): 0%; ED50 (Rattus norvegicus [10]): 14.3 mg/kg
O=C1S/C(=C\c2cn(-c3ccccc3)nc2-c2ccc(Cl)cc2)C(=O)N1Cc1ccc(Cl)cc1,> 300 mg/kg,5.40,inactive,–,–
O=C1S/C(=C\c2cn(-c3ccccc3)nc2-c2ccccc2)C(=O)N1Cc1ccccc1,> 300 mg/kg,< 4.00,inactive,–,–
O=C1S/C(=C\c2cn(-c3ccccc3)nc2-c2ccc(Cl)cc2)C(=O)N1Cc1ccccc1,> 300 mg/kg,6.00,inactive,5.10,–
C=CCN1C(=O)S/C(=C\c2cn(-c3ccccc3)nc2-c2ccccc2)C1=O,> 300 mg/kg,< 4.00,inactive,4.30,–
CCCN1C(=O)S/C(=C\c2cn(-c3ccccc3)nc2-c2ccccc2)C1=O,> 300 mg/kg,< 4.00,inactive,–,–
